About 2,000 (0.54%) of roughly 370,000 compounds were called active. The sample holds actives, similar compounds and a random draw of the others, so the mix is not that of the screen. Values without a mark were called inactive.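 The calls were made as follows: active = inhibition exceeding the mean over every tested compound plus 3 SD (cut at about 30% in these data); inactive = the rest.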

Sequence of (Lyso)-N-acylphosphatidylethanolamine lipase (Mus musculus) (Q8VD66 whole entry, looked up): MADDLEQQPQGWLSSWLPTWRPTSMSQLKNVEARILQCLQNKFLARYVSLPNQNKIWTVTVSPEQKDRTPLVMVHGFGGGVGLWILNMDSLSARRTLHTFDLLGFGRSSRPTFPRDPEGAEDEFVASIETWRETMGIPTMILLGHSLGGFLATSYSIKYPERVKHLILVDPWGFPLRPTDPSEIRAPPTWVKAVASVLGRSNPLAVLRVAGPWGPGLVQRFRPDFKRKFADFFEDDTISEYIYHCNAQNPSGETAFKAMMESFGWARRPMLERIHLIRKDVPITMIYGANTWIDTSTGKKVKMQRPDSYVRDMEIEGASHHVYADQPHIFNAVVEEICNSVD

The assay deals with (Lyso)-N-acylphosphatidylethanolamine lipase (Mus musculus) (UniProt Q8VD66). In words: mouse ABHD4 hydrolase activity blockers – biochemical, fluorescence polarization, primary screen (AID 720543).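 Also: 0% = plate median of compound wells and 100% = S159A mutant with DMSO.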 The settings on record: purified mABHD4, FP-Rh probe fluorescence polarization; at 8.92 µM; active compounds read high. The essentials:
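Assay system: wild-type mouse ABHD4 protein; compound: single nominal dose of 8.92 µM, 0.89% DMSO final; schedule: 45 min + 60 min at 25 °C; measured by: FP readout, ex 525 nm / em 598 nm; evaluation: % inhibition of FP-Rh probe binding versus controls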
Turning to `c1ccc(C2NCc3ccccc3-n3cccc32)cc1` (stereo not given), the inhibition is 6.15%. Consider `CCOc1cccc(=NC2CCCCC2)c2c(C)[nH]c(C)c12`, for which the inhibition is 34.4% (active). Consider `COc1ccc(NC(=O)N2CCC3(CC2)OCCO3)c(OC)c1`, for which the inhibition was 2.18%. Take `Clc1ccc([C@@H]2CC3CCC2N3)cn1` (stereo not given in full): the inhibition is 7.57%.

Consider `CC12CN3CC(C)(CN(C1)C3c1cccs1)C2` (stereo not given), for which the inhibition was 2.23%. Regarding `O=c1c2ccccc2[nH]c(=S)n1-c1cccc(Cl)c1`, the inhibition was 6.67%. With `COc1cc(-n2c(=S)[nH]c3ccc(C)cc3c2=O)c(Cl)cc1Cl`, the inhibition was 36.9% (active).

Turning to `CCOc1ccc(-c2cc(C)[n+](CCN(CC)CC)c(-c3ccc(OCC)cc3)c2)cc1`, the inhibition was 5.92%.

With `CO[C@H]([C@H](C)/C=C/N(C)C=O)[C@@H](C)C(=O)CC[C@H](C)[C@H](O)[C@H](C)[C@H]1OC(=O)/C=C/C(C)=C/[C@H](O)[C@H](OC)C[C@@H]2C=CC[C@@H](C[C@H](OC)[C@@]3(CO3)[C@@H](OC)C[C@@H](OC)[C@@H]1C)O2`, the inhibition was -6.78%. The figure for `C/C=C/CC1(CC)C(=O)NC(=S)NC1=O` is 5.1%.
